The source made the active and inactive calls. No cut-off for these calls is given here.
Legend:
[1] = Cmax in dog plasma at 3 mg/kg, po; type: ADME, organism-based, Canis lupus familiaris; parameters: dose 3 mg/kg, route oral
[2] = target: Bromodomain and WD repeat-containing protein 1 (Homo sapiens) (UniProt Q9NSI6); assay: Binding affinity to human partial length BRWD1 (A1310 to E1430 residues) expressed in Escherichia coli BL21 cells assessed as residual binding level at 1 uM measured after 1 hr by quantitative PCR based BROMOscan assay relative to control
Method in brief: (§1)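 A BROMOScan competition-binding panel of 32 bromodomains was run at a single 1 μM compound concentration. Results are primary-screen 'Percent Control', where lower values indicate stronger binding.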

Cytochrome P450 2C9 = Cytochrome P450 2C9 (Homo sapiens, UniProt P11712); assay: Time-dependent inhibition of CYP2C9 in human liver microsomes at 10 uM using diclofenac as substrate preincubated up to 30 mins followed by NADPH generating system addition and measured after 10 mins; type: ADME
Method in brief: (§2)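 Human liver microsomes 0.2 mg/mL, 100 mM phosphate pH 7.4, 10 μM test compound, preincubated 0, 5, 10 and 30 min at 37 °C; then NADPH plus probe cocktail (5 μM midazolam, 50 μM testosterone, 5 μM dextromethorphan, 10 μM diclofenac, 50 μM phenacetin, 50 μM S-(+)-mephenytoin) added; 10 min reaction; kobs in units of 10^-4/min.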

Cytochrome P450 3A4 = Cytochrome P450 3A4 (Homo sapiens, UniProt P08684); assay: Time-dependent inhibition of CYP3A4 in human liver microsomes at 10 uM using midazolam or testosterone as substrate preincubated up to 30 mins followed by NADPH generating system addition and measured after 10 mins; type: ADME; method in brief: as §2
[3] = Half life in mouse liver microsomes at 1 uM preincubated for 5 mins followed by NADPH addition and measured after 5 to 30 mins by LC/MS/MS analysis; type: ADME, Microsome; details: microsomes, 1 µM
[4] = target: Bromodomain-containing protein 2 (Homo sapiens) (UniProt P25440); assay: Binding affinity to human partial length BRD2 bromodomain 1 isoform 1 (K71 to N194 residues) expressed in Escherichia coli BL21 cells assessed as residual binding level at 1 uM measured after 1 hr by quantitative PCR based BROMOscan assay relative to control; method in brief: as §1
[5] = target: Bromodomain-containing protein 3 (Homo sapiens) (UniProt Q15059); assay: Binding affinity to human partial length BRD3 bromodomain 1 (P24 to E144 residues) expressed in Escherichia coli BL21 cells assessed as residual binding level at 1 uM measured after 1 hr by quantitative PCR based BROMOscan assay relative to control; method in brief: as §1
[6] = target: Bromodomain-containing protein 3 (Homo sapiens) (UniProt Q15059); assay: Binding affinity to human partial length BRD3 bromodomain 2 (G306 to P416 residues) expressed in Escherichia coli BL21 cells assessed as residual binding level at 1 uM measured after 1 hr by quantitative PCR based BROMOscan assay relative to control; method in brief: as §1
[7] = target: Histone acetyltransferase KAT2B (Homo sapiens) (UniProt Q92831); assay: Binding affinity to human partial length PCAF (G715 to D831 residues) expressed in mammalian expression system assessed as residual binding level at 1 uM measured after 1 hr by quantitative PCR based BROMOscan assay relative to control
Method in brief: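 Bromodomain panel screen (32 bromodomains) run at 1 μM single concentration; primary binding reported as 'Percent Control', lower values meaning stronger interaction.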

MV4-11 [8] = assay: Antiproliferative activity against human MV4-11 cells after 72 hrs by CCK8 or SRB assay; type: functional, cell-based
Hep 3B2 = assay: Antiproliferative activity against human Hep3B cells after 72 hrs by CCK8 or SRB assay; type: functional, cell-based
BT-549 = assay: Antiproliferative activity against human BT549 cells after 72 hrs by CCK8 or SRB assay; type: functional, cell-based
MV4-11 [9] = assay: Induction of apoptosis in human MV4-11 cells assessed as induction of PARP cleavage at 10 to 1000 nM after 24 hrs by Western blot analysis; type: functional, cell-based
Method in brief: (§3)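 MV4-11 cells exposed to compound at the indicated doses for 24 h; lysates probed by Western blotting for the target protein, with GAPDH as loading control.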

MV4-11 [10] = assay: Induction of apoptosis in human MV4-11 cells assessed as reduction in BCL-2 level after 24 hrs by Western blot analysis; type: functional, cell-based; method in brief: as §3
[11] = target: Bromodomain-containing protein 4 (Homo sapiens, UniProt O60885); assay: Inhibition of BRD4 in human MV4-11 cells assessed as reduction in BCL2 phosphorylation at ser70 residues after 24 hrs by Western blot analysis; type: cell-based
Method in brief: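 MV4-11 cells exposed to graded doses for 24 h; lysates immunoblotted for phospho-BCL2, with GAPDH as loading control.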

MV4-11 [12] = assay: Induction of apoptosis in human MV4-11 cells assessed as reduction in PUMA level after 24 hrs by Western blot analysis; type: functional, cell-based; method in brief: as §3
MV4-11 [13] = assay: Induction of apoptosis in human MV4-11 cells assessed as reduction in BID level after 24 hrs by Western blot analysis; type: functional, cell-based; method in brief: as §3
MV4-11 [14] = assay: Induction of apoptosis in human MV4-11 cells assessed as reduction in c-IAP2 level after 24 hrs by Western blot analysis; type: functional, cell-based
MV4-11 [15] = assay: Induction of apoptosis in human MV4-11 cells assessed as reduction in BCL-2 mRNA expression after 24 hrs by real time qPCR analysis; type: functional, cell-based
[16] = Half life in dog liver microsomes; type: ADME, Canis lupus familiaris, Microsome
[17] = Tmax in ICR mouse plasma at 100 mg/kg, po administered via gavage measured after 0.25 to 24 hrs by UPLC/MS analysis; type: ADME, organism-based
Method in brief: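 Male ICR mice dosed orally (3, 10 or 100 mg/kg, per line) in 1% DMSO/0.5% HPMC vehicle; plasma drug levels measured.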

[18] = AUC (0 to t) in ICR mouse brain at 50 mg/kg, po administered via gavage measured after 0.25 to 24 hrs by UPLC/MS analysis; type: ADME, organism-based; parameters: time lower 0.25 hr, dose 50 mg/kg, time upper 24 hr, route oral
Method in brief: (§4)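 Male ICR mice were dosed orally in 1% DMSO/0.5% HPMC vehicle. Plasma (and brain, where stated) concentrations gave Tmax, Cmax, T1/2, AUC0-t and AUC0-inf.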

[19] = AUC (0 to infinity) in ICR mouse plasma at 50 mg/kg, po administered via gavage measured after 0.25 to 24 hrs by UPLC/MS analysis; type: ADME, organism-based; parameters: dose 50 mg/kg, route oral, time infinity; method in brief: as §4
[20] = AUC (0 to infinity) in rat plasma at 50 mg/kg, po; type: ADME, organism-based; parameters: dose 50 mg/kg, time infinity, route oral
Method in brief: (§5)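 Compound was given orally or intravenously in 1% DMSO/0.5% HPMC vehicle. Concentrations in plasma, or in brain where stated, gave Tmax, Cmax, T1/2, AUC0-t and AUC0-inf.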

[21] = AUC (0 to infinity) in dog plasma at 1 mg/kg, iv; type: ADME, organism-based, Canis lupus familiaris; parameters: dose 1 mg/kg, time infinity, route intravenous; method in brief: as §5
[22] = Half life in ICR mouse plasma at 50 mg/kg, po administered via gavage measured after 0.25 to 24 hrs by UPLC/MS analysis; type: ADME, organism-based
Method in brief: (§6)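 Male ICR mice dosed orally in 1% DMSO/0.5% HPMC vehicle; plasma or brain drug levels used to derive Tmax, Cmax, AUC0-t, AUC0-inf and T1/2.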

[23] = Half life in rat brain at 50 mg/kg, po; type: ADME, organism-based
[24] = Half life in ICR mouse plasma at 100 mg/kg, po administered via gavage measured after 0.25 to 24 hrs by UPLC/MS analysis; type: ADME, organism-based; method in brief: as §6
[25] = Half life in rat plasma at 10 mg/kg, po; type: ADME, organism-based
[26] = Half life in dog plasma at 3 mg/kg, po; type: ADME, organism-based, Canis lupus familiaris

Sequence of Bromodomain-containing protein 3 (Homo sapiens) (Q15059 2-726 limits assumed): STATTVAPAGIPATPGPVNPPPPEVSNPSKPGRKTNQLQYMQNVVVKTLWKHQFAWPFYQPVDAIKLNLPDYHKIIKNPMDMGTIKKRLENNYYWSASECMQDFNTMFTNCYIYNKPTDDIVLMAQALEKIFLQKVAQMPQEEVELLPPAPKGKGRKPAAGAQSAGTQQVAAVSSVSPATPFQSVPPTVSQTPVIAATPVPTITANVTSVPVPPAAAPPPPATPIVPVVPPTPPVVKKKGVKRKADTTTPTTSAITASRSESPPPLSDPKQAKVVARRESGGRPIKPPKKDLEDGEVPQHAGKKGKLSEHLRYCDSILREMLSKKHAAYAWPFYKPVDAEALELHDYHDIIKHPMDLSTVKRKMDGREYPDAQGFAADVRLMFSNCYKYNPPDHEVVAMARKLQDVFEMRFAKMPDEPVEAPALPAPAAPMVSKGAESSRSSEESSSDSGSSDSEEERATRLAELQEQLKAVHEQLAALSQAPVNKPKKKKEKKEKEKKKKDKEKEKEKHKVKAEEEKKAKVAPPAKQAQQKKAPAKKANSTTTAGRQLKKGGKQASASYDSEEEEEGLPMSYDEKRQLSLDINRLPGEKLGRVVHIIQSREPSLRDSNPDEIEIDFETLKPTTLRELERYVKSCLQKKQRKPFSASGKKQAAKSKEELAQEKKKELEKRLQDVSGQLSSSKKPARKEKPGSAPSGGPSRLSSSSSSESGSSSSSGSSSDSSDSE
Sequence of Histone acetyltransferase KAT2B (Homo sapiens) (Q92831 whole entry, looked up, the tested form may be a part): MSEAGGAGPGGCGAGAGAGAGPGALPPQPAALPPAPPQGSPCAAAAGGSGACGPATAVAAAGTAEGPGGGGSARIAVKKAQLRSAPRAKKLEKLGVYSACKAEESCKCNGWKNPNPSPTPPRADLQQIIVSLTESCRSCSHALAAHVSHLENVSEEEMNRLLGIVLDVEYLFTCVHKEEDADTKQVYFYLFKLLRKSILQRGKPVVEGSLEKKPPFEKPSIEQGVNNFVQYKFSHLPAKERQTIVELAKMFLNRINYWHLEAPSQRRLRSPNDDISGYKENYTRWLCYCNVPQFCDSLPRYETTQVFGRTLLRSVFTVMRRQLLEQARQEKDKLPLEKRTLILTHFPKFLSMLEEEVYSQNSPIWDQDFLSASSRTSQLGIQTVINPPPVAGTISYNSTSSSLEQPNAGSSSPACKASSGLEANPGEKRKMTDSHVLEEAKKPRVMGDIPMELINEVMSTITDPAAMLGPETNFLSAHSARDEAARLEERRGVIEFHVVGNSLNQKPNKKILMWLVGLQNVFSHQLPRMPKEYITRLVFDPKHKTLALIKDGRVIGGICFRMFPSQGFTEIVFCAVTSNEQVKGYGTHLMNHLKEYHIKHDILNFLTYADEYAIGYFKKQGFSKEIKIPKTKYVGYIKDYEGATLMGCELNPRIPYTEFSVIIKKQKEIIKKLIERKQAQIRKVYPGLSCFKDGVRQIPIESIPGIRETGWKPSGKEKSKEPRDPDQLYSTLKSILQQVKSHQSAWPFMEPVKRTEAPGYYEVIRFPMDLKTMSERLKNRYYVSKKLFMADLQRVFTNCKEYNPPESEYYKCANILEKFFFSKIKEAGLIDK
Sequence of Cytochrome P450 3A4 (P08684 whole entry): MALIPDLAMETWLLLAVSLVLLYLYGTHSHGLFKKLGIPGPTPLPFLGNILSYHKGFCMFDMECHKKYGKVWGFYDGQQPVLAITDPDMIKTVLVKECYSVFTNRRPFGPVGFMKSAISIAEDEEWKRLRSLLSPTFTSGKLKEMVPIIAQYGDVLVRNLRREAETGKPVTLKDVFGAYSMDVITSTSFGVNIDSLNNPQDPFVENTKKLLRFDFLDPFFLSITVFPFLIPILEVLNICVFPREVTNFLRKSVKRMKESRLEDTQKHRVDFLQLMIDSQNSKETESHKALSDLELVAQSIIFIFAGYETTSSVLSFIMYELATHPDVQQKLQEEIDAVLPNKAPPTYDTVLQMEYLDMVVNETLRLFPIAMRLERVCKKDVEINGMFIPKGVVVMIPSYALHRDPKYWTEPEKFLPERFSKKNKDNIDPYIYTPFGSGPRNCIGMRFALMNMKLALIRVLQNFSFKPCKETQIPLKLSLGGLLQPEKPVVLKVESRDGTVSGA
Sequence of Bromodomain and WD repeat-containing protein 1 (Homo sapiens) (Q9NSI6 whole entry, the tested form may be a part): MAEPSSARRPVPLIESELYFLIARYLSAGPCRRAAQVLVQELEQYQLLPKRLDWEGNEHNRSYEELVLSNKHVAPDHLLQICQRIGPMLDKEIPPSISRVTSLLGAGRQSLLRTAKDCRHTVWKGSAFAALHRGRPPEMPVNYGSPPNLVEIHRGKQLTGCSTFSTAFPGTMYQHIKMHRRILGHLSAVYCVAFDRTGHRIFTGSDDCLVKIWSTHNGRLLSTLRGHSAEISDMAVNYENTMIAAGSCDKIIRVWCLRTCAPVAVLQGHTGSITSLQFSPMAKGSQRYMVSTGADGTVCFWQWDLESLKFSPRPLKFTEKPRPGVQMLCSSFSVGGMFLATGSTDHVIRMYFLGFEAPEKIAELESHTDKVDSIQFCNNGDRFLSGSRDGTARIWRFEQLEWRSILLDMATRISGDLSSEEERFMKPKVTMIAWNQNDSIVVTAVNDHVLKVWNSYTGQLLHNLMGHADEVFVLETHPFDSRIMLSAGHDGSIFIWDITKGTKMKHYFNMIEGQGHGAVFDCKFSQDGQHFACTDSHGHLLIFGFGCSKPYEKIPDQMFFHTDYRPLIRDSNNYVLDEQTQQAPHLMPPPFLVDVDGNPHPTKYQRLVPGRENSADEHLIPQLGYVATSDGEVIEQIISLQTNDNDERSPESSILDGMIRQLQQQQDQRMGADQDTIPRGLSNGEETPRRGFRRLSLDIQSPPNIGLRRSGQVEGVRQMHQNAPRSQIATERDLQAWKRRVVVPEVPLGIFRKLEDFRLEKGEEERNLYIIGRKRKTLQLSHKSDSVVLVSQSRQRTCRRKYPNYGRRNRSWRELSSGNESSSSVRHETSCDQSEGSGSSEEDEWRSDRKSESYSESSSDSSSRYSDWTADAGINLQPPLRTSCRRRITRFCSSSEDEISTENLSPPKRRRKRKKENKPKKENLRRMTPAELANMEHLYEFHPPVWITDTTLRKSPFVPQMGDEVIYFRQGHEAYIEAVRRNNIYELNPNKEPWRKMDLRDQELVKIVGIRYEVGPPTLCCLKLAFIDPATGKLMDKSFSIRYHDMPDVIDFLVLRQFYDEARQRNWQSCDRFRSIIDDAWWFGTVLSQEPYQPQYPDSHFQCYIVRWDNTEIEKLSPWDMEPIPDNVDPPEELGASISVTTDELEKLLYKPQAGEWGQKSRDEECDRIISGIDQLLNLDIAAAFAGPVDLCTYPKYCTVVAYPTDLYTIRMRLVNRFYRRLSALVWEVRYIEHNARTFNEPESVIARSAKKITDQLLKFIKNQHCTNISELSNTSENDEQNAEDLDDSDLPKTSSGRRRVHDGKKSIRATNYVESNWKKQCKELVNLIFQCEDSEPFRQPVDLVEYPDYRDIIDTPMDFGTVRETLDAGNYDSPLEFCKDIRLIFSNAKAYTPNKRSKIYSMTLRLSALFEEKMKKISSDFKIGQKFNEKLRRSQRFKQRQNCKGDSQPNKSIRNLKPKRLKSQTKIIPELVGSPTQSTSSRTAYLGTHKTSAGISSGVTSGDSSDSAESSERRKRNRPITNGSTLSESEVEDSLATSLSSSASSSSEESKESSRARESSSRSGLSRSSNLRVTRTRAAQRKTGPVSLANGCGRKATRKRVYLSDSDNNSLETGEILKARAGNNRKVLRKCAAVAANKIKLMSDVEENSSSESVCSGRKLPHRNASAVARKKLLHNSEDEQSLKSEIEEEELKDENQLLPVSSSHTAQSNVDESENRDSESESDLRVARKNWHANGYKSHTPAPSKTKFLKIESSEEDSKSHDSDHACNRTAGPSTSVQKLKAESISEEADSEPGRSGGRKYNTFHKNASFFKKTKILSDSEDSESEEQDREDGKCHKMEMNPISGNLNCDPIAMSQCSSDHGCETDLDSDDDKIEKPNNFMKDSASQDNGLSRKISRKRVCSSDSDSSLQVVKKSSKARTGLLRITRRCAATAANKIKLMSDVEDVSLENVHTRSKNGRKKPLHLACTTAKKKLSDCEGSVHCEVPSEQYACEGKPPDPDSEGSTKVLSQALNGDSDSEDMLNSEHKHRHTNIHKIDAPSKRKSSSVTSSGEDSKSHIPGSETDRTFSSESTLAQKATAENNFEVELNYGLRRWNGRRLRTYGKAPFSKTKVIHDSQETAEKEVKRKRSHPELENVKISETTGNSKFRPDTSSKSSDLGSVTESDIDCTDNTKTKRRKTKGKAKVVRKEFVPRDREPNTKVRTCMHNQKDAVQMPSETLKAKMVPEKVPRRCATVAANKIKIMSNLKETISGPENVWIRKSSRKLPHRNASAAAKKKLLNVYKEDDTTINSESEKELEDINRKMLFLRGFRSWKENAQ
Sequence of Cytochrome P450 2C9 (P11712 whole entry): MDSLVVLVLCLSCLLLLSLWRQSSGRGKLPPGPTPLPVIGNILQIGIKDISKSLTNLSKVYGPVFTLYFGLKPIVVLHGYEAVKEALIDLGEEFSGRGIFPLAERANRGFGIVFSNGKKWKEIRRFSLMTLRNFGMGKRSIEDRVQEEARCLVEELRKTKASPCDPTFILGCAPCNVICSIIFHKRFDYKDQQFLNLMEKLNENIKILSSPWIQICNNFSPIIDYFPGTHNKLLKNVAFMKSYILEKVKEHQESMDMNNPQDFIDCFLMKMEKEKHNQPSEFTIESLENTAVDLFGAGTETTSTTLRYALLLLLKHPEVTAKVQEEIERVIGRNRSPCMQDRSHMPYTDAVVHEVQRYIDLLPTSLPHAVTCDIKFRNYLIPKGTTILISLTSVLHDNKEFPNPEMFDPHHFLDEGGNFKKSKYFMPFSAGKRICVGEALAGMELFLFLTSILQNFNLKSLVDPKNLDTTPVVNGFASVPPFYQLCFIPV

Cc1ccc(-n2nc(C(=O)N3C[C@@H](C)N[C@@H](C)C3)nc2-c2ccc3c(c2)N(C2CCCC2)[C@H](C)C(=O)N3C)cc1
Cmax [1]: 216 ng/mL
Activity [2]: 70 to 100%
TDI (Cytochrome P450 2C9): Not Active
TDI (Cytochrome P450 3A4): 8 ×10⁻⁴ /min
t1/2 [3]: 3.22 h
Activity [4]: < 5%
Activity [5]: < 5%
Activity [6]: < 5%
Activity [7]: 70 to 100%
Activity (MV4-11 [8]): Active
Activity (Hep 3B2): Active
Activity (BT-549): Active
Activity (MV4-11 [9]): Active
Activity (MV4-11 [10]): Dose-dependent effect
inhibition [11]: Dose-dependent effect
Activity (MV4-11 [12]): Dose-dependent effect
Activity (MV4-11 [13]): Dose-dependent effect
Activity (MV4-11 [14]): Dose-dependent effect
Activity (MV4-11 [15]): Active
half-life [16]: 0.3 h
Tmax [17]: 1.5 h
AUC(0-t) [18]: 2320 ng·h/mL
AUC(0-inf) [19]: 16800 ng·h/mL
AUC(0-inf) [20]: 4310 ng·h/mL
AUC(0-inf) [21]: 856 ng·h/mL
half-life [22]: 2.8 h
half-life [23]: 9.3 h
half-life [24]: 4.4 h
half-life [25]: 5 h
half-life [26]: 6.6 h

— ChEMBL document CHEMBL4414574, “Structure-Based Discovery and Development of a Series of Potent and Selective Bromodomain and Extra-Terminal Protein Inhibitors” (J Med Chem, 2019)
